Results on one compound are retold here after PubChem BioAssay AID492983 (Johns Hopkins Ion Channel Center, 2010).

Molecules are shown by their SMILES.

This assay addresses Short transient receptor potential channel 4 (Mus musculus) (UniProt Q9QUQ5). The assay can be described thus: inhibitors of receptor-activated mouse TRPC4 currents – cell-based, manual patch clamp, HEK TRPC4beta/mu-opioid, orthogonal assay, SAR follow-up (AID 492983). The settings on record: whole-cell patch clamp currents, at 1 µM, stronger effect = higher value. The essentials:
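Measured by: whole-cell voltage-clamp recording with voltage ramps. System: HEK293 cells expressing TRPC4beta and mu-opioid receptor. Times: over 2 min compound pretreatment, room temperature (22 °C). Buffer or medium: pipette solution with ~400 nM free Ca2+, external solution pH 7.4. Control set: untreated cells without compound as reference. Reagent: 10 µM carbachol with 0.1 µM DAMGO.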
A general note: In patch-clamp work, channel activity is measured electrically.

Sequence of Short transient receptor potential channel 4 (Mus musculus) (Q9QUQ5 whole entry, looked up): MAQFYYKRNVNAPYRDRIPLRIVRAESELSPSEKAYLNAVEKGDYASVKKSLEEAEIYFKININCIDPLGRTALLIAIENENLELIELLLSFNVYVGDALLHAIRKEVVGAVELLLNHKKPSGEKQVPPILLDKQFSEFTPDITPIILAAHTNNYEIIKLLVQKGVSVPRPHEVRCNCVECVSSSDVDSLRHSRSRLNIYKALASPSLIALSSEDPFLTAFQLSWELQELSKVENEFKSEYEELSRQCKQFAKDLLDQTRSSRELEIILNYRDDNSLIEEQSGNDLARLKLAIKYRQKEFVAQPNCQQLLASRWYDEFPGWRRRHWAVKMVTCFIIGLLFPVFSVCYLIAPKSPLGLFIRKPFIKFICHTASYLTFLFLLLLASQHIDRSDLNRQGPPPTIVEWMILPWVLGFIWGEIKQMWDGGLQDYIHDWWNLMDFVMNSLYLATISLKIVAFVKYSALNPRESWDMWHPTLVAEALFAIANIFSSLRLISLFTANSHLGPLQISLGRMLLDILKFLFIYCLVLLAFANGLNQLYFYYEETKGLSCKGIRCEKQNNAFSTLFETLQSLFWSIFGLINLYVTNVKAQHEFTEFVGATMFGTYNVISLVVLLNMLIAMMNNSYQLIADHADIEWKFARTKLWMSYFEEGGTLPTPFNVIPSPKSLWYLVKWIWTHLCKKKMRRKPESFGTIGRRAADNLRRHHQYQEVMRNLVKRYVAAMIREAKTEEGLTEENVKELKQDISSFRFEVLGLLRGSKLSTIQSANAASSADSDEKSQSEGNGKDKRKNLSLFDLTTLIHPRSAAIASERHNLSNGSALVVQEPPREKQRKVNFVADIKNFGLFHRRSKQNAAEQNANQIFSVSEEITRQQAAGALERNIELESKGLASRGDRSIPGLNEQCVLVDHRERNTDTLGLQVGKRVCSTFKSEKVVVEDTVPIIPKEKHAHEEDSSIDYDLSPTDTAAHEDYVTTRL

As usually defined, the inhibition is the percentage by which the read-out fell short of the control. Regarding `Cc1cc(N2CCCCC2)nc2ccccc12`, the inhibition at -100 mV is 69.5%. Moreover, the inhibition at +100 mV (measured here: outward current at +100 mV) came to 29.2%.
